Bioassay records (PubChem BioAssay)
ARFGAP1 inh – inhibits rat ARF GTPase activating protein 1. AID 651572. inhibition, % at 16.5 µM. Arfgap1-stimulated ARF1 GTP hydrolysis, GDP FP detection. hit rate 0.26% among 360,000. Q62848;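 active means inhibition above a per-plate limit, mean inhibition of low control wells plus 3 SD, cut at about 25% in these data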
Target sequence (Q62848 1-136 limits assumed): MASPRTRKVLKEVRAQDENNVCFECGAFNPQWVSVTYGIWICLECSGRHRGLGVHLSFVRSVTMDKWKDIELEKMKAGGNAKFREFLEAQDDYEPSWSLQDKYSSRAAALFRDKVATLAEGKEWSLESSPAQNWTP
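System: truncated rat Arfgap1 GAP domain / Benchmarks: high control wells lacking Arfgap1, low control full reaction with DMSO / Times: compound-enzyme preincubation 20 min, reaction 120 min, detection 60 min, 25 °C / Repeats: one replicate per compound / Also added: human ARF1(Δ1-17)-GTP substrate / Measured by: Tracer-displacement fluorescence polarization with EDTA stop, 620/688 nm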
FGF22 binding – binders of recombinant human FGF22 by thermal shift; Q9HCT0; SYPRO orange fluorescence; percent of sucrose octasulfate shift, DMSO zero; activity (Tm shift, normalised), % at 9.99 µM; hit rate 1.5% among 340,000; AID 651658;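 active means mean Tm shift, scaled 0 neutral to 100 positive control, at about 1.3% or above, every replicate too, limit read from the data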
ASAP1 GAP inh – ASAP1 ArfGAP inhibition; ASAP1-stimulated ARF1 GTP hydrolysis, GDP FP detection; AID 624377; hit rate 0.19% among 360,000; inhibition, % at 16.5 µM; Q9ULH1; in the data active means inhibition above about 25%
Efflux pump inh – antifungal efflux pump inhibition, Nile Red retention; S. cerevisiae Candida pump triplex; inhibition, % at 10 µM; hit rate 0.44% among 330,000; AID 485275;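 active means plate passing quality check with inhibition over a set limit, or well fluorescence over plate mean plus 4 SD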;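 further: Nile Red retained in pooled yeast measured as flow cytometry median fluorescence; higher means more Nile Red kept so more efflux inhibition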
Rtt109 HAT inh – blocks Candida albicans Rtt109/Vps75 acetyltransferase activity; purified Rtt109/Vps75, ThioGlo CoA-SH fluorescence, 4 h; inhibition, % at 34.9 µM; hit rate 0.16% among 330,000;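 active means inhibition of at least 50% in every replicate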
Target sequence (Q5AAJ8 whole entry, looked up): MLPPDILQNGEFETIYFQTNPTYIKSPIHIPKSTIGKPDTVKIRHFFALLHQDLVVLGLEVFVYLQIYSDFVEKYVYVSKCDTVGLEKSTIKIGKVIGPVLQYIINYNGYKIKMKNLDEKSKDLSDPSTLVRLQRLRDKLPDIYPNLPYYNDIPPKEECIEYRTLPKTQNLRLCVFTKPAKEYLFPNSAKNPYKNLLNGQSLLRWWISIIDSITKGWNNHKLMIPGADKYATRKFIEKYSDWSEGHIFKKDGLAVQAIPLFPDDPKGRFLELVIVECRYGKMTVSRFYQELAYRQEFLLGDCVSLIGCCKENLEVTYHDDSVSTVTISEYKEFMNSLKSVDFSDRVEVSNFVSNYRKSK
Cmpd fluor yeast – flagged as fluorescent in efflux inhibitor counter-screen. shares compounds with Efflux pump inh. S. cerevisiae AD/pABC3, compound fluorescence, flow cytometry. fluorescence ratio to DMSO, % at 10 µM. hit rate 4% among 1,700. AID 588517;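 active means fluorescence ratio to DMSO above its plate's cutoff, the plate mean ratio plus 5 SD, cut at about 210% in these data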;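 further: unstained yeast with no Nile Red so the signal is compound autofluorescence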
CaMdr1 efflux inh – inhibitors of Candida albicans Mdr1 efflux pump; shares compounds with Efflux pump inh; S. cerevisiae AD/CaMDR1, Nile Red efflux, flow cytometry; hit rate 1% among 1,700; inhibition, % at 10 µM; in the data active means inhibition above about 26%;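 further: higher means more Nile Red retained so more efflux inhibition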
Cdr2 pump inh – blocks the Candida albicans Cdr2 efflux pump in yeast; Nile Red retention ratio vs DMSO, % at 10 µM; AID 588520; shares compounds with Efflux pump inh; S. cerevisiae AD/CaCDR2, Nile Red retention, flow cytometry; hit rate 4% among 1,700; in the data active means Nile Red retention ratio vs DMSO above about 190%;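 further: higher ratio means more blocking of Cdr2 efflux of the dye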
Cdr1 pump inh – inhibitors of Candida albicans Cdr1 efflux pump; AID 588522; shares compounds with Efflux pump inh; inhibition, % at 10 µM; hit rate 1% among 1,700; S. cerevisiae AD/CaCDR1, Nile Red efflux, flow cytometry;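 active means inhibition above the screen-wide mean plus twice its standard deviation, cut at about 32% in these data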
A number is an active result; i = inactive; nt = no result given; + = active, no number. Rows were chosen to be rich in hits. Some 1.9% of all compounds tested hit in one or more screens of this group.

SMILES	ARFGAP1 inh	FGF22 binding	ASAP1 GAP inh	Efflux pump inh	Rtt109 HAT inh	Cmpd fluor yeast	CaMdr1 efflux inh	Cdr2 pump inh	Cdr1 pump inh
CS(=O)(=O)N(CC(=O)NCC1CCCO1)c1cc(Cl)cc(Cl)c1 (stereo unspecified)	i	i	i	i	i	nt	nt	nt	nt
CCC1=NN2C(=N)/C(=C/c3c(C)nn(-c4ccccc4)c3Cl)C(=O)N=C2S1	i	i	i	22.7	i	i	i	i	i
CSCC[C@H](NC(=O)OCc1ccccc1)C(=O)O	i	nt	i	i	i	nt	nt	nt	nt
Cc1cc(C)cc(C(=O)NC(=S)Nc2ccc(Cc3ccncc3)cc2)c1	i	i	i	i	i	nt	nt	nt	nt
COc1ccc(-c2nnc(NC(=O)c3ccc(F)cc3)o2)cc1	i	i	i	1.0	i	i	i	i	i
CC(C)C(C(=O)O)N1C(=O)/C(=C/C=C/c2ccco2)SC1=S (stereo unspecified)	nt	nt	nt	1.2	i	i	i	i	i
CCCCNC(=O)c1ccccc1NC(=O)CCSc1ccccc1	i	nt	i	i	i	nt	nt	nt	nt
CC(C)c1cn(CC[C@@H]2CC[C@H](NC(=O)C3CCC3)[C@@H](CO)O2)nn1	nt	i	nt	nt	nt	nt	nt	nt	nt
COc1ccc([C@H]2CC(=O)C=C(c3ccnc4ccc(Cl)cc34)C2)cc1	i	i	i	67	i	i	i	i	i
O=C1/C(=C\c2ccccn2)SC(=S)N1Nc1ncc(C(F)(F)F)cc1Cl	nt	nt	nt	i	i	nt	nt	nt	nt
CC(=O)Nc1ccc(S(=O)(=O)N2CCN=C2SCc2ccc(F)cc2)cc1	i	i	i	1.4	i	i	i	i	i
O=C(NC(=S)Nc1cccc(NC(=O)c2ccccc2Cl)c1)c1cccs1	i	i	i	i	i	nt	nt	nt	nt
O=C(CCSc1nc(-c2ccco2)cc(C(F)(F)F)n1)N1CCN(c2ccccc2)CC1	i	nt	i	0.5	i	i	i	i	i
Fc1ccc(C2CC(c3ccco3)=NN2c2ccccc2)cc1 (stereo unspecified)	i	nt	i	i	i	nt	nt	nt	nt
COc1cc(S(=O)(=O)Nc2ccccn2)ccc1F	i	nt	i	0.7	i	i	i	i	i
Cc1cc(N/N=C/c2ccccc2[N+](=O)[O-])nc(-n2nc(C)cc2C)n1	i	i	i	0.8	i	i	i	i	i
O=C(NC(=S)Nc1ccccc1N1CCOCC1)c1ccc(-c2cccc(Cl)c2)o1	i	nt	i	11.1	i	i	i	i	i
CCc1cc(=O)oc2cc(OC(C)C(=O)NCc3ccccn3)ccc12 (stereo unspecified)	i	i	i	i	i	nt	nt	nt	nt
FC(F)(F)c1ccccc1CNCc1ccncc1	i	i	i	i	i	nt	nt	nt	nt
CN(C)c1ccc(/C=C/C=C2/SC(=S)N(c3ccccc3)C2=O)cc1	i	nt	i	2.4	i	+	i	547	i
Cc1c(C(=O)N/N=C/c2c(O)ccc3ccccc23)nnn1-c1nonc1N	i	i	i	1.0	i	i	i	i	i
N=c1c(C(=O)NCc2ccc3c(c2)OCO3)cc2c(=O)n3ccccc3nc2n1Cc1cccnc1	i	nt	i	i	i	nt	nt	nt	nt
COc1cc2c(=O)n(Cc3ccco3)c(=O)n(CC(=O)c3cccc(Br)c3)c2cc1OC	nt	nt	nt	1.0	nt	i	i	i	i
COc1ccc(/C=c2\s/c(=C/C(=O)c3ccc(C)cc3)[nH]c2=O)c(OC)c1	i	i	i	19	i	i	i	i	i
O=C(c1cnn2c1NC(c1ccc(Br)cc1)CC2C(F)(F)F)N1CCN(C23CC4CC(CC(C4)C2)C3)CC1 (stereo unspecified)	i	nt	i	i	i	nt	nt	nt	nt
